In PMC3306222 (Biopolymers, 2011):
pKd: −log10 of the molar value. Where a SMILES comes first, the peptide text is derived from it. Bridges are numbered along the chain shown (N, C = ends). [ ]: non-standard residue; d: D form. S5 = C=CCCC[C@](C)(N)C(=O)O

Tests used:
[1] = Dynamic light scattering of free peptides; assay type: physicochemical; conditions: DLS, lower peptide concentration (100 µM)
In short: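 Free stapled peptide stocks, quantified by absorbance at 280 nm, were diluted into D₂O or H₂O to 100 µM or 1 mM and centrifuged at 6,000–8,000 g before loading. Light scattering was recorded as one hundred 5-s scans per sample at ambient temperature and corrected for solvent signal. Normalized intensity was plotted against radius, and the hydrodynamic radius and polydispersity index of major peaks were reported.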

[2] = assay type: physicochemical; conditions: fit of NMR chemical shift changes with concentration, D2O, 298 K, pH 7.0
[3] = molecular target: CA-CTD dimerization helix peptide CTD dimerization helix (Human immunodeficiency virus 1) (UniProt O93182); conditions: cited from earlier work

Compound | effective radius of gyration of monomer [1] [nm] | Kd of self-association, isodesmic model of indefinite association [2] [µM] | pKd [3]
CC[C@H](C)[C@H](N)C(=O)N[C@H](C(=O)N[C@@H](Cc1ccccc1)C(=O)N[C@@]1(C)CCC/C=C\CCC[C@@](C)(C(=O)N[C@@H](Cc2ccc(O)cc2)C(=O)N[C@@H](Cc2ccc(O)cc2)C(=O)NCC(=O)N[C@@H](CCCCN)C(=O)N[C@@H](CCCCN)C(=O)N[C@@H](CCCCN)C(N)=O)NC(=O)[C@H](CC(C)C)NC(=O)[C@H](CC(C)C)NC(=O)[C@H](CC(=O)O)NC1=O)[C@@H](C)O [NYAD-13] (H-ITF[S5]DLL[S5]YYGKKK-NH2; staple (Z) 4-8; N-terminus and C-terminus assumed) | 1 | 2500 ± 1400 | 
CA-CTD dimerization helix peptide CTD dimerization helix (from UniProt O93182) |  |  | 4.77
